# From paper PMC5488126 (CPT: Pharmacometrics & Systems Pharmacology, 2017)
# Tests used:
# [1] = Rat PK model of AZD5153 plasma concentrations; format: in vivo, Han Wistar rat; details: oral, population typical estimate (RSE), estimated from observed data
# Procedure, shortened: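 Female Han Wistar rats, 9–10 weeks old, were dosed orally in 0.5% hydroxymethylcellulose with 0.1% Tween80. Plasma was taken 2 h postdose on days 1, 4 and 7 and measured by LC-MS/MS. Data were fitted to a one-compartment model with first-order absorption, with ka and clearance fixed from a separate toxicology study and volume estimated. Fitting used FOCE-ELS and included between-subject variability.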
# circulating platelets = test: Rat platelet count study fitted to myelosuppression model; format: in vivo, Han Wistar rat; details: for platelet changes in rat: oral
# platelet counts [2] = details: human, BM dysfunction simulations
# Procedure, shortened: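 The Friberg platelet model was extended with a capacity term fr on the proliferating compartment. fr rose linearly from a baseline fraction of 0.65 (initial Circ0 61.2 ×10⁹/L) over recovery durations of 1 h and 10, 30, 100, 300 and 1,000 days. Runs used slope 0 (recovery only) or 0.45 with 300 mg q.d. for 98 days. Schedules compared over 300-day recovery were 300 mg q.d. continuous, b.i.d. 3 on 4 off, and q.d. 7 on 7 off. fr was also varied from 0.25 to 1.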
# platelet counts [3] = test: Simulation of human platelet counts with healthy BM; details: healthy simulations, converted from rat slope using fu
# [4] = cited from earlier work
SMILES,V [1],platelet changes in rat (circulating platelets; 0.1 mg/kg q.d.),platelet changes in rat (circulating platelets; 1 mg/kg q.d.),platelet changes in rat (circulating platelets; 1.5 mg/kg b.i.d. (3 on 4 off)),"slopeAZD5153 (circulating platelets; rat platelet PD model, total concentrations, population typical estimate (RSE))",Recovery +drug induced myelosuppression: slopeAZD5153 (platelet counts [2]),slopeAZD5153 (platelet counts [3]),frequency of severe TCP by pretreatment baseline ([4]; OTX015 phase 1 trial),"dose-limiting toxicity in patients ([4]; phase I, nonleukemia hematological malignancies)"
"COc1nnc2ccc(N3CCC(c4ccc(OCCN5CCN(C)C(=O)[C@H]5C)cc4)CC3)nn12 [AZD5153, (3R)‐4‐[2‐[4‐[1‐(3‐methoxy‐[1,2,4]triazolo[4,3‐b]pyridazin‐6‐yl)‐4‐piperidyl]phenoxy]ethyl]‐1,3‐dimethyl‐piperazin‐2‐one]",0.39 (16) L/kg,negligible platelet changes,clear effects,clear effects,0.09 (14) 1/(μmol/L),0.45 1/(μmol/L),0.45 1/(μmol/L),,
Cc1sc2c(c1C)C(c1ccc(Cl)cc1)=N[C@@H](CC(=O)Nc1ccc(O)cc1)c1nnc(C)n1-2 [OTX015],,,,,,,,severe TCP was more frequent in patients with low platelet counts at pretreatment baseline,thrombocytopenia (TCP) as a dose‐limiting toxicity (DLT)
